Experimental data taken from ChEMBL document CHEMBL1155584, “Bioactive compounds from Psorothamnus junceus” (J Nat Prod, 2000).
In brackets after ≈: the same amount, converted by molar mass.

What was measured:
Type in all cases: functional
HT-29 = assay: Cytotoxicity against human HT29 cells by MTT assay
Outline: (§1)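 Human tumour lines (A-549 lung carcinoma, MCF-7 breast carcinoma, HT-29 colon adenocarcinoma, SK-MEL-5 melanoma from an axillary node metastasis, Malme-3M melanoma from a lung metastasis) tested with a standard MTT protocol. Adriamycin served as the positive control. Results are reported as GI50.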

Malme-3M = assay: Cytotoxicity against human MALME-3M cells by MTT assay; outline: as §1
A549 = assay: Cytotoxicity against human A549 cells by MTT assay; outline: as §1
MCF7 = assay: Cytotoxicity against human MCF7 cells by MTT assay; outline: as §1
SK-MEL-5 = assay: Cytotoxicity against human SK-MEL-5 cells by MTT assay; outline: as §1

Row | Structure (SMILES) | GI50 (HT-29) [µg/mL] | GI50 (Malme-3M) [µg/mL] | GI50 (A549) [µg/mL] | GI50 (MCF7) [µg/mL] | GI50 (SK-MEL-5) [µg/mL]
1 | CC(=O)C1=c2oc3c(c2Oc2ccccc21)C(=O)C(C)(C)C(=O)C=3C [PSOROTHAMNONE A] | 50 (≈ 149 µM) | 60 (≈ 178 µM) | 40 (≈ 119 µM) | 60 (≈ 178 µM) | 20 (≈ 59.5 µM)
2 | COc1cccc2c1C(=O)c1c(O)c3c(c(O)c1C2=O)C[C@@](O)(C(=O)CO)C[C@@H]3O[C@H]1C[C@H](N)[C@H](O)[C@H](C)O1 [DOXORUBICIN] | 0.06 (≈ 0.11 µM) | 0.1 (≈ 0.184 µM) | 0.04 (≈ 0.0736 µM) | 0.2 (≈ 0.368 µM) | 0.03 (≈ 0.0552 µM)
3 | CC1=c2oc3c(c2C(=O)C(C)(C)C1=O)Oc1ccccc1C=3 [PSOROTHAMNONE B] | 30 (≈ 102 µM) | 40 (≈ 136 µM) | 30 (≈ 102 µM) | 40 (≈ 136 µM) | 40 (≈ 136 µM)
4 | CC1(C)C(=O)C(=C2C=Cc3ccccc3O2)C(=O)C(C)(C)C1=O [EMORYDONE] | 4 (≈ 12.9 µM) | 1 (≈ 3.22 µM) | 3 (≈ 9.67 µM) | 3 (≈ 9.67 µM) | 3 (≈ 9.67 µM)
5 | COC1=C(C)C(=O)C(C)(C)C(=O)/C1=C1\C=Cc2ccccc2O1 [DALRUBONE] | 0.02 (≈ 0.0644 µM) | 2 (≈ 6.44 µM) | 0.2 (≈ 0.644 µM) | 1 (≈ 3.22 µM) | 0.4 (≈ 1.29 µM)
